From ChEMBL document CHEMBL1287742, “Synthetic pseudopterosin analogues: A novel class of antiinflammatory drug candidates” (2010)
“And” between values parts separate entries of the source, which are not always exact repeats. Identical values can stand only once. The source made the active and inactive calls. No cut-off for these calls is given here.

Legend:
Mus musculus [1] = test: Antiinflammatory activity in mouse assessed as inhibition of PMA-induced ear edema at 25 ug/ear administered topically as single dose after PMA challenge and measured after 3 hrs and 20 mins; format: functional; settings: in the assay text read “simultaneously with PMA” for “after PMA challenge”
How it was run: (§1)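 Mouse ear edema: test compound applied topically in acetone to the inside pinna of the left ear together with PMA (2 µg/ear), under brief halothane anesthesia. Right ears received acetone only. Five mice per group. After 3 h 20 min the mice were euthanized and a 6 mm central ear biopsy was weighed. Edema was taken as the left-minus-right weight difference, expressed as % inhibition versus the PMA-only control group.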

Mus musculus [2] = test: Antiinflammatory activity in mouse assessed as effective dose per ear for inhibition of PMA-induced ear edema; format: functional; how it was run: as §1

SMILES | inhibition (INH) (Mus musculus [1]) | inhibition (Mus musculus [1]) | ED50 (Mus musculus [2])
Oc1cc2c3c(c1OC1OC[C@@H](O)[C@H](O)[C@H]1O)CCCC3CCC2 (some centres not stated) | 37% |  | 
C[C@@H]1O[C@@H](Oc2c(O)c(C(F)(F)F)c3c4c2CCCC4CCC3)[C@@H](O)[C@H](O)[C@@H]1O (some centres not stated) | 45% and 53% |  | 
C[C@@H]1O[C@@H](Oc2cc3c4c(c2O)C(=O)CCC4CCC3)[C@@H](O)[C@H](O)[C@@H]1O (some centres not stated) |  | inactive | 
Oc1c(OC2OC[C@@H](O)[C@H](O)[C@H]2O)cc2c3c1CCCC3CCC2 (some centres not stated) | 44% |  | 
C[C@@H]1O[C@@H](Oc2cc3c4c(c2O)CCCC4CCC3)[C@@H](O)[C@H](O)[C@@H]1O (some centres not stated) | 34% |  | 
C[C@@H]1O[C@@H](Oc2cc3c4c(c2O)C(C)(C)CCC4CCC3)[C@@H](O)[C@H](O)[C@@H]1O (some centres not stated) | 38% |  | 
Cc1c(O)c(O[C@@H]2O[C@@H](C)[C@@H](O)[C@@H](O)[C@@H]2O)c2c3c1CCCC3CCC2 (some centres not stated) | 49% |  | 
C[C@@H]1OC(Oc2c(O)cc3c4c2CCCC4CCC3)[C@@H](O)[C@H](O)[C@@H]1O (some centres not stated) | 24% |  | 
CC(C)=C[C@H]1C[C@H](C)[C@H]2CC[C@H](C)c3c(O[C@@H]4OC[C@@H](O)[C@H](O)[C@H]4O)c(O)c(C)c1c32 [PSEUDOPTEROSIN A] | 70% |  | 12 µg
C[C@@H]1CC[C@@H]2CCCc3cc(O[C@@H]4O[C@@H](C)[C@@H](O)[C@@H](O)[C@@H]4O)c(O)c1c32 (relative stereo) | 50% |  | 
C[C@@H]1O[C@@H](Oc2cc3c4c(c2O)[C@@H](C)CC[C@@H]4CCC3)[C@@H](O)[C@H](O)[C@@H]1O (relative stereo) | 58% |  | 
